These compounds were tested on HeLa (assay: Cytotoxicity against human HeLa cells after 48 hrs by MTT assay). Details: not given.
Type: functional, cell-based
Procedure, shortened: (§1)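 HL-60 (2 × 10^4/200 μl) or HeLa (1 × 10^4/200 μl) in RPMI-1640/MEM, 10% FCS, 37 °C, 5% CO2; treated 0.1–50 μM for 48 h, DMSO vehicle <0.2%. MTT added final 3 h; formazan dissolved in DMSO, OD 570 nm (reference 620 nm). IC50 as 50% viability versus untreated control; three experiments, CV <10%.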

| Structure (SMILES) | IC50 |
| --- | --- |
| C[C@H]1[C@H](C)CC[C@]2(C)CC[C@]3(C)C(=CC(=O)[C@@H]4[C@@]5(C)CC(C(N)=O)[C@H](O)[C@](C)(N)[C@@H]5CC[C@]43C)[C@H]12 (stereo partly specified) | > 50 µM |
| C[C@H]1[C@H](C)CC[C@]2(C)CC[C@]3(C)C(=CC[C@@H]4[C@@]5(C)CC(C(N)=O)[C@H](O)[C@](C)(N)[C@@H]5CC[C@]43C)[C@H]12 (stereo partly specified) | > 50 µM |
| CCCCOC(=O)[C@@]1(C)C(=O)CC[C@]2(C)[C@H]3C(=O)C=C4[C@@H]5[C@@H](C)[C@H](C)CC[C@]5(C)CC[C@@]4(C)[C@]3(C)CC[C@@H]12 | > 50 µM |

The compounds below were run on HL-60 (assay: Cytotoxicity against human HL60 cells after 48 hrs by MTT assay). Details: HL-60, 48 h.
Type: functional, cell-based
Procedure, shortened: as §1

| Structure (SMILES) | IC50 |
| --- | --- |
| C[C@H]1[C@H](C)CC[C@]2(C)CC[C@]3(C)C(=CC(=O)[C@@H]4[C@@]5(C)CC(C(N)=O)[C@H](O)[C@](C)(N)[C@@H]5CC[C@]43C)[C@H]12 (stereo partly specified) | > 50 µM |
| C[C@H]1[C@H](C)CC[C@]2(C)CC[C@]3(C)C(=CC[C@@H]4[C@@]5(C)CC(C(N)=O)[C@H](O)[C@](C)(N)[C@@H]5CC[C@]43C)[C@H]12 (stereo partly specified) | 37 µM |
| CCCCOC(=O)[C@@]1(C)C(=O)CC[C@]2(C)[C@H]3C(=O)C=C4[C@@H]5[C@@H](C)[C@H](C)CC[C@]5(C)CC[C@@]4(C)[C@]3(C)CC[C@@H]12 | > 50 µM |
